Test results: ChEMBL document CHEMBL1151753, “New benzylureas as a novel series of potent, nonpeptidic vasopressin V2 receptor agonists” (J Med Chem, 2008)
In brackets after ≈: the same amount, converted by molar mass. Activity calls are given as the source filed them. The rule behind the calls is not given here.

Legend:
[1] = system: Rattus norvegicus; test: Antidiuretic effect in Long-Evans Brattleboro rat model assessed as inhibition of urine production at 3 mg/kg, po after 2 hrs; type: functional, organism-based; design: dose 3 mg/kg
In short: (§1)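 Brattleboro rats (Long-Evans hooded strain lacking circulating AVP, diabetes insipidus model) dosed orally in carboxymethyl cellulose. Voided urine collected and measured over 1 h periods and compared with vehicle-treated animals. At least six animals per group, data as means.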

[2] = biological target: T1, Vasopressin V2 receptor (Homo sapiens, UniProt P30518); test: Binding affinity to human vasopressin V2 receptor expressed in HEK293 cells by radioligand binding assay; type: cell-based
[3] = biological target: T2, Oxytocin receptor (Homo sapiens, UniProt P30559); test: Binding affinity to oxytocin receptor
T2 sequence (P30559 whole entry): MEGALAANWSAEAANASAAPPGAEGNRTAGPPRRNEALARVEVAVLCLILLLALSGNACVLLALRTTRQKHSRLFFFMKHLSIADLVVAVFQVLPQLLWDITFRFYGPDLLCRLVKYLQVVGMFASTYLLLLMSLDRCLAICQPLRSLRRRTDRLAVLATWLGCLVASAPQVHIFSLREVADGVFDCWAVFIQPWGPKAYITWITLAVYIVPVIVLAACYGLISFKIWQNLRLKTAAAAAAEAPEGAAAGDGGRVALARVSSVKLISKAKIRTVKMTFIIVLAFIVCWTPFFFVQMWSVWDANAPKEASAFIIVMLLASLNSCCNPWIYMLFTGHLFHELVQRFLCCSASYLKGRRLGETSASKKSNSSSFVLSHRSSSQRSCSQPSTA

[4] = biological target: T1, Vasopressin V2 receptor; test: Agonist activity at human vasopressin V2 receptor expressed in HEK293 cells assessed as increase in intracellular cAMP level by CRE-luciferase reporter gene assay relative to arginine vasopressin; type: functional, cell-based
In short: (§2)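 HEK293 cells grown to 70-80% confluency, transiently transfected with receptor plus pGL4 CRE-Luc reporter, incubated 24 h at 37 °C/5% CO2, plated at 10000 cells/well, a further 24 h. Compounds in 0.5 log serial dilutions in duplicate, final DMSO 0.1%. Luciferase read by luminescence after 5 h at 37 °C, expressed as % of 100 nM AVP control. 4-parameter logistic fit gave EC50, reported as geometric mean ± SD.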

[5] = biological target: T3, Vasopressin V1b receptor (Homo sapiens) (UniProt P47901); test: Agonist activity at human vasopressin V1b receptor upto 10 uM by reporter gene assay; type: functional; in short: as §2
T3 sequence (whole entry): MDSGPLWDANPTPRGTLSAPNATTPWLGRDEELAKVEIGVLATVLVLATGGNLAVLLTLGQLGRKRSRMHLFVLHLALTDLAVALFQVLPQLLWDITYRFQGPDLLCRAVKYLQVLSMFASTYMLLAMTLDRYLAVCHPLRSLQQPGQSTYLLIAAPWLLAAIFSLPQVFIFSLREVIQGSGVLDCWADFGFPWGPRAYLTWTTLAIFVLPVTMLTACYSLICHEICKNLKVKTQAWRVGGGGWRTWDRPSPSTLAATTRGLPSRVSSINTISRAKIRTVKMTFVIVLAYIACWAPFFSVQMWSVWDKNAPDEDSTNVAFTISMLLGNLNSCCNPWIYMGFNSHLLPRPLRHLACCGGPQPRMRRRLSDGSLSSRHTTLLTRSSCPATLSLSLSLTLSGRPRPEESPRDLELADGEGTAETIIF

[6] = biological target: T1, Vasopressin V2 receptor; test: Agonist activity at human vasopressin V2 receptor expressed in HEK293 cells assessed as increase in intracellular cAMP level by CRE-luciferase reporter gene assay; type: functional, cell-based; in short: as §2
[7] = biological target: Vasopressin V2 receptor (Rattus norvegicus, UniProt Q00788); test: Agonist activity at rat vasopressin V2 receptor expressed in HEK293 cells assessed as increase in intracellular cAMP level by CRE-luciferase reporter gene assay; type: functional, cell-based; in short: as §2
[8] = system: Rattus norvegicus; test: Antidiuretic effect in Long-Evans Brattleboro rat model assessed as inhibition of urine production at 1 mg/kg, po after 1 hr relative to control; type: functional; in short: as §1
[9] = biological target: Vasopressin V1a receptor (Homo sapiens) (UniProt P37288); test: Agonist activity at human vasopressin V1a receptor upto 10 uM by reporter gene assay; type: functional; in short: as §2
[10] = system: Rattus norvegicus; test: Antidiuretic effect in Long-Evans Brattleboro rat model assessed as inhibition of urine production at 1 mg/kg, po after 1 to 2 hrs; type: functional, organism-based; design: dose 1 mg/kg; in short: as §1
[11] = Aqueous solubility of the compound; type: physicochemical; details: water (aqueous)
[12] = system: Rattus norvegicus; test: Antidiuretic effect in Long-Evans Brattleboro rat model assessed as inhibition of urine production at 1 mg/kg, po in methylcellulose after 5 hrs; type: functional, organism-based; design: dose 1 mg/kg
[13] = biological target: Vasopressin V2 receptor (Rattus norvegicus) (UniProt Q00788); test: Agonist activity at rat vasopressin V2 receptor expressed in HEK293 cells assessed as increase in intracellular cAMP level by CRE-luciferase reporter gene assay relative to arginine vasopressin
Chain of Vasopressin V2 receptor (Rattus norvegicus) (Q00788 whole entry, looked up): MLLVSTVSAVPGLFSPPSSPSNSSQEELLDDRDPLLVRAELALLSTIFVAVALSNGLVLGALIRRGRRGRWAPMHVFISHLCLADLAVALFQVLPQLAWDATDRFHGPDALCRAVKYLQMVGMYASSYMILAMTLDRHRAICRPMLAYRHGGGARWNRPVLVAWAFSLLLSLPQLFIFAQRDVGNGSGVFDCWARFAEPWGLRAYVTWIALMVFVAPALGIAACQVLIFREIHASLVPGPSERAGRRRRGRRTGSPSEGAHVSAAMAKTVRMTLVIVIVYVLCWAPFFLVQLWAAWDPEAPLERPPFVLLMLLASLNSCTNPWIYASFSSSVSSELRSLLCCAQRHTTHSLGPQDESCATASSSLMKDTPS

Chain of Vasopressin V2 receptor (Rattus norvegicus, UniProt Q00788) (Q00788 whole entry): as the sequence (Q00788 whole entry, looked up) above
T1 sequence (P30518 whole entry): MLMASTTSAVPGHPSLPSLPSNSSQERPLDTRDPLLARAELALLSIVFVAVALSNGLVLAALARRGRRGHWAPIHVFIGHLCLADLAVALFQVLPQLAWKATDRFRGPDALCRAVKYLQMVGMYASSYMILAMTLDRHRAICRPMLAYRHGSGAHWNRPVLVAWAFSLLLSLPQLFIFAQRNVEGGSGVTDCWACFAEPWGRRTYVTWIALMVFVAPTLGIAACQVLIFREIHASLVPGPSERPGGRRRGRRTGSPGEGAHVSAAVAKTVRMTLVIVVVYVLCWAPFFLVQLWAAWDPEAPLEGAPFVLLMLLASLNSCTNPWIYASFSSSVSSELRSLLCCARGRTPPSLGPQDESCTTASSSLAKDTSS
Chain of Vasopressin V1a receptor (Homo sapiens) (P37288 whole entry, looked up): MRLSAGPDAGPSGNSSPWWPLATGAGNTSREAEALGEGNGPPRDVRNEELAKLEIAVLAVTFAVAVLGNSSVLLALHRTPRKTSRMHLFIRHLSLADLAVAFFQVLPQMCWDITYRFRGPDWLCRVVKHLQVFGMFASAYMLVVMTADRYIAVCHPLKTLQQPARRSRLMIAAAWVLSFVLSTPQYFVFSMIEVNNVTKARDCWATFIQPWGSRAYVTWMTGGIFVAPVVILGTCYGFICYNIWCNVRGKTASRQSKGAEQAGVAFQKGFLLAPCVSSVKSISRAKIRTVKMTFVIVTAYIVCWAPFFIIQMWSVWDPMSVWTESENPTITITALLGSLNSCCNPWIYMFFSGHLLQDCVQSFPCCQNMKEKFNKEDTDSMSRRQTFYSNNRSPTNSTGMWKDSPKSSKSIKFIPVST

| SMILES | EC50 [6] [nM] | also measured |
| --- | --- | --- |
| Cc1cc(C(=O)N2CCCCc3ccccc32)ccc1CNC(=O)N1CCC[C@H]1C(=O)N(C)C [FEDOVAPAGON] | 24 | Activity [1]: Active; Ki [2]: 2000 nM; Ki [3]: > 10000 nM; Efficacy [4]: 100%; Activity [5]: inactive; EC50 [7]: 150 nM; inhibition in vivo at 1 mg/kg [8]: 81%; Activity [9]: inactive |
| Cc1cc(C(=O)N2CCCC(O)c3ccccc32)ccc1CNC(=O)N1CCC[C@H]1C(=O)N(C)C (stereo partly specified) | 230 |  |
| COc1cc(CNC(=O)Nc2c(F)cccc2F)ccc1C(=O)N1CCCCc2ccccc21 | 110 |  |
| Cc1cc(C(=O)N2CCCCc3ccccc32)ccc1CNC(=O)NCC(=O)Oc1ccccc1 | 820 |  |
| Cc1cc(C(=O)N2CCCCc3ccccc32)ccc1CNC(=O)N1CCC[C@H]1C(=S)N(C)C | 3.2 |  |
| COC1(OC)C[C@@H](C(=O)N(C)C)N(C(=O)NCc2ccc(C(=O)N3CCCCc4ccccc43)cc2C)C1 | 20 |  |
| Cc1cc(C(=O)N2CCCCc3ccccc32)ccc1CNC(=O)Nc1ccccc1 | 130 |  |
| Cc1cc(C(=O)N2CCCCc3ccccc32)ccc1CNC(=O)NCC(=O)N(C)C | 58 | Activity [10]: Active; EC50 [7]: 50 nM; inhibition in vivo at 1 mg/kg [8]: 82%; solubility [11]: 177 µg/mL (≈ 419 µM) |
| Cc1cc(C(=O)N2CCCCc3ccccc32)ccc1CNC(=O)NCC(=O)OC(C)C | 140 |  |
| Cc1cc(C(=O)N2CCCCc3ccccc32)ccc1CNC(=O)NCC(=O)O | 180 |  |
| Cc1cc(C(=O)N2CCCCc3ccccc32)ccc1CNC(=O)N1CCC[C@H]1C(=O)OC(C)(C)C | 390 |  |
| Cc1cc(C(=O)N2CCCCc3ccccc32)ccc1CNC(=O)N1C[C@H](O)C[C@H]1C(=O)N(C)C | 2.3 | EC50 [7]: 41 nM; inhibition in vivo at 1 mg/kg [8]: 68% |
| Cc1cc(C(=O)N2CCCCc3ccccc32)ccc1CNC(=O)N1CC(F)(F)C[C@H]1C(=O)N(C)C | 50 |  |
| O=C(NCc1ccc(C(=O)N2CCCCc3ccccc32)c(Cl)c1)Nc1c(F)cccc1F | 40 |  |
| Cc1cc(C(=O)N2CCCC(F)(F)c3ccccc32)ccc1CNC(=O)N1CCC[C@H]1C(=O)N(C)C | 1700 |  |
| Cc1cc(C(=O)N2CCCCc3ccccc32)ccc1CNC(=O)NCC(=O)N1CCCCC1 | 150 |  |
| Cc1cc(C(=O)N2CCCCc3ccccc32)ccc1CNC(=O)N1CC(=O)C[C@H]1C(=O)N(C)C | 27 |  |
| CCOC(=O)CNC(=O)NCc1ccc(C(=O)N2CCCCc3ccccc32)cc1C | 140 |  |
| COC(=O)[C@@H]1CCCN1C(=O)NCc1ccc(C(=O)N2CCCCc3ccccc32)cc1C | 100 |  |
| Cc1cc(C(=O)N2CCCCc3ccccc32)ccc1CNC(=O)N1CCC[C@@H]1C(=O)N(C)C | 380 |  |
| Cc1cc(C(=O)N2CCCCc3ccccc32)cc(C)c1CNC(=O)Nc1c(F)cccc1F | 82 |  |
| Cc1cc(C(=O)N2CCCCc3ccccc32)ccc1CNC(=O)N1CCC[C@H]1C(=O)O | 680 |  |
| Cc1cc(C(=O)N2CCCCc3ccccc32)ccc1CNC(=O)N1CCC[C@H]1C(=O)OC(C)C | 950 |  |

| SMILES | EC50 [6] [nM] | also measured |
| --- | --- | --- |
| Cc1cc(C(=O)N2Cc3cccn3Cc3ccccc32)ccc1CNC(=O)N1CCC[C@H]1C(=O)N(C)C | 120 |  |
| Cc1cc(C(=O)N2CCCOc3ccccc32)ccc1CNC(=O)N1CCC[C@H]1C(=O)N(C)C | 1000 |  |
| CO[C@@H]1C[C@@H](C(=O)N(C)C)N(C(=O)NCc2ccc(C(=O)N3CCCCc4ccccc43)cc2C)C1 | 4.7 | EC50 [7]: 65 nM; inhibition in vivo at 1 mg/kg [8]: 84% |
| Cc1cc(C(=O)N2CCCCc3ccccc32)ccc1CNC(=O)Nc1ccccc1F | 30 |  |
| Cc1cc(C(=O)N2CCCCc3ccccc32)ccc1CNC(=O)Nc1c(F)cccc1F | 2.1 | Ki [2]: 200 nM; Ki [3]: > 10000 nM; EC50 [7]: 13 nM; Activity [12]: inactive; inhibition in vivo at 1 mg/kg [8]: 0% |
| Cc1cc(C(=O)N2CCCCc3ccccc32)ccc1CNC(=O)NCC(=O)OCc1ccccc1 | 730 |  |
| Cc1cc(C(=O)N2CCCCc3ccccc32)ccc1CNC(=O)NCC(=O)N1CCCC1 | 100 |  |
| O=C(NCc1ccc(C(=O)N2CCCCc3ccccc32)cc1)Nc1c(F)cccc1F | 47 | Ki [3]: > 10000 nM; Activity [13]: 30% |
| Cc1cc(C(=O)N2CCCCc3ccccc32)ccc1CNC(=O)NCC(N)=O | 210 |  |
| Cc1cc(C(=O)N2CCCCc3ccccc32)ccc1CNC(=O)NCC(=O)OC(C)(C)C | 120 |  |
| Cc1cc(C(=O)N2CCCCc3ccccc32)ccc1CNC(=O)N1C[C@H](OC(C)(C)C)C[C@H]1C(=O)N(C)C | 46 |  |
| Cc1ccn(-c2ccc(C(=O)N3Cc4cccn4Cc4ccccc43)c(Cl)c2)n1 | < 1 |  |
| CCc1cc(C(=O)N2CCCCc3ccccc32)ccc1CNC(=O)Nc1c(F)cccc1F | 10 |  |
| Cc1cc(C(=O)N2CCc3cccn3-c3ccccc32)ccc1CNC(=O)N1CCC[C@H]1C(=O)N(C)C | 140 |  |
| Cc1cc(C(=O)N2CCCCc3ccccc32)ccc1CNC(=O)Nc1ccc[nH]c1=O | 140 |  |
| CCN(CC)C(=O)[C@@H]1CCCN1C(=O)NCc1ccc(C(=O)N2CCCCc3ccccc32)cc1C | 350 |  |
| COC(=O)CNC(=O)NCc1ccc(C(=O)N2CCCCc3ccccc32)cc1C | 37 |  |
| Cc1cc(C(=O)N2CCCC(C)c3ccccc32)ccc1CNC(=O)N1CCC[C@H]1C(=O)N(C)C (stereo partly specified) | 220 |  |
| Cc1cc(C(=O)N2CCCCc3ccccc32)ccc1CNC(=O)N1C[C@H](OCc2ccccc2)C[C@H]1C(=O)N(C)C | 10 |  |
| Cc1cc(C(=O)N2CCc3ccccc3-c3ccccc32)ccc1CNC(=O)N1CCC[C@H]1C(=O)N(C)C | 84 |  |
| Cc1cc(C(=O)N2CCCCc3ccccc32)ccc1CNC(=O)NCC(=O)NCc1ccccc1 | 270 |  |
| O=C(NCc1ccc(C(=O)N2CCCCc3ccccc32)c(F)c1)Nc1c(F)cccc1F | 180 |  |
| CCO[C@@H]1C[C@@H](C(=O)N(C)C)N(C(=O)NCc2ccc(C(=O)N3CCCCc4ccccc43)cc2C)C1 | 4.3 | EC50 [7]: 15 nM; inhibition in vivo at 1 mg/kg [8]: 60% |
